Measurements: ChEMBL document CHEMBL1148754, “4- and 5-aroylindoles as novel classes of potent antitubulin agents” (J Med Chem, 2007)

How the values were obtained:
KB = test: Growth inhibition of human KB cells after 72 hrs by methylene blue dye assay; assay type: functional, cell-based
Procedure, shortened: (§1)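 Antiproliferative screen in human cancer lines: KB (oral epidermoid carcinoma), HT29 (colorectal carcinoma), H460 (non-small cell lung carcinoma), TSGH and MKN45 (stomach carcinoma), plus KB-VIN10, an MDR-positive line overexpressing P-gp 170/MDR. Potency is reported as IC50.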

[1] = Growth inhibition of human KB-vin10 cells after 72 hrs by methylene blue dye assay; assay type: functional; settings: KB-VIN10, 72 h; procedure, shortened: as §1
NCI-H460 = test: Growth inhibition of human H460 cells after 72 hrs by methylene blue dye assay; assay type: functional, cell-based; settings: NCI-H460, 72 h; procedure, shortened: as §1
HT-29 = test: Growth inhibition of human HT29 cells after 72 hrs by methylene blue dye assay; assay type: functional, cell-based; settings: HT-29, 72 h; procedure, shortened: as §1
TSGH = test: Growth inhibition of human TSGH cells after 72 hrs by methylene blue dye assay; assay type: functional, cell-based; procedure, shortened: as §1
MKN-45 = test: Growth inhibition of human MKN45 cells after 72 hrs by methylene blue dye assay; assay type: functional, cell-based; settings: MKN-45, 72 h; procedure, shortened: as §1
Tubulin = test: Inhibition of tubulin polymerization in presence of microtubule associated proteins after 30 mins; assay type: protein-complex assay, Homo sapiens
Tubulin (Homo sapiens) = Tubulin (Homo sapiens) (UniProt P68371+Q9H4B7+P0DPH7+P68366+Q13509+Q71U36+P04350+Q3ZCM7+P07437+P68363+Q9BQE3+Q6PEY2+Q13885+Q9BVA1+Q9BUF5); test: Displacement of [3H]colchicine from tubulin at 5 uM; assay type: protein-complex assay

| Structure (SMILES) | IC50 (KB) [nM] | IC50 (NCI-H460) [nM] | IC50 (HT-29) [nM] | IC50 (MKN-45) [nM] | IC50 (Tubulin) [nM] | Activity (Tubulin (Homo sapiens)) [%] | IC50 [1] [nM] | IC50 (TSGH) [nM] |
| --- | --- | --- | --- | --- | --- | --- | --- | --- |
| COc1cc(C(=O)n2ccc3ccccc32)cc(OC)c1OC | > 10000 | > 10000 | 9600 | 5200 |  |  | > 10000 | 8400 |
| COc1cc(C(=O)c2ccc3c(ccn3CC(=O)O)c2)cc(OC)c1OC | 520 | 530 | 460 | 396 |  |  | 476 | 548 |
| CCn1ccc2cc(C(=O)c3cc(OC)c(OC)c(OC)c3)ccc21 | 36 | 38 | 32 | 31 | 1200 | 81 | 40 | 41 |
| COc1cc(C(=O)c2ccc3cc[nH]c3c2)cc(OC)c1OC | 510 | 520 | 330 | 480 |  |  | 452 | 430 |
| COc1cc(C(=O)c2ccc3c(ccn3C)c2)cc(OC)c1OC | 13.6 | 14.1 | 10.5 | 11.2 | 1100 | 84 | 12.5 | 13.4 |
| COc1cc2c(c(OC)c1OC)-c1ccc(OC)c(=O)cc1[C@@H](NC(C)=O)CC2 [COLCHICINE] |  | 19 |  | 13 |  |  | 120 |  |
| COc1cc(C(=O)c2ccc3[nH]ccc3c2)cc(OC)c1OC | 104 | 112 | 100 | 88 | 2200 | 71 | 111 | 103 |
| COc1cc(C(=O)c2ccc3c(ccn3CO)c2)cc(OC)c1OC | 39 | 39 | 34 | 33 | 1800 | 78 | 35 | 43 |

Continued, in another order:

| IC50 (KB) [nM] | IC50 (NCI-H460) [nM] | IC50 (HT-29) [nM] | IC50 (MKN-45) [nM] | IC50 (Tubulin) [nM] | Activity (Tubulin (Homo sapiens)) [%] | Structure (SMILES) | IC50 [1] [nM] | IC50 (TSGH) [nM] |
| --- | --- | --- | --- | --- | --- | --- | --- | --- |
| 5200 | 5100 | 4600 | 2900 |  |  | COc1cc(C(=O)c2ccc3c(ccn3CCN(C)C)c2)cc(OC)c1OC | 4900 | 4900 |
| 1600 | 1700 | 1000 | 980 |  |  | COc1cc(C(=O)c2c[nH]c3ccccc23)cc(OC)c1OC | 1500 | 1100 |
| 1900 | 2000 | 1800 | 680 |  |  | CCCn1ccc2cc(C(=O)c3cc(OC)c(OC)c(OC)c3)ccc21 | 2100 | 1500 |
| 310 | 295 | 250 | 210 |  |  | COc1cc(C(=O)c2cccc3cc[nH]c23)cc(OC)c1OC | 284 | 310 |
| > 10000 | > 10000 | > 10000 | > 10000 |  |  | COc1cc(C(=O)c2ccc3c(ccn3CCC(=O)O)c2)cc(OC)c1OC | > 10000 | > 10000 |
| 22.1 | 28.8 | 22.4 | 21.6 | 1900 | 75 | COc1cc(C(=O)c2cccc3c2ccn3C)cc(OC)c1OC | 26.1 | 26.9 |
| 50.7 | 53.8 | 46.4 | 49.1 | 2000 | 74 | COc1cc(C(=O)c2cccc3[nH]ccc23)cc(OC)c1OC | 51.4 | 54.4 |
|  |  |  |  |  | 89 | COc1ccc(/C=C\c2cc(OC)c(OC)c(OC)c2)cc1O |  |  |
| 2900 | 2100 | 1700 | 1500 |  |  | COc1cc(C(=O)c2cc3ccccc3[nH]2)cc(OC)c1OC | 2800 | 1800 |
| 1800 | 1600 | 1200 | 470 |  |  | COc1cc(C(=O)c2ccc3c(ccn3C(C)C)c2)cc(OC)c1OC | 1600 | 1100 |
